The source of these data is ChEMBL document CHEMBL3352282, “Design and synthesis of novel azapeptide activators of apoptosis mediated by caspase-9 in cancer cells” (Bioorg Med Chem Lett, 2014).

For experiment [1], the system named is MDA-MB-231. As to the kind of experiment: Induction of cell death in serum starved human MDA-MB-231 cells at 100 uM after 16 hrs by trypan blue dye exclusion assay. Format: functional. In outline: (§1)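 Breast cancer line serum-starved 6 h, then exposed to compound (DMSO vehicle) for 16 h at a final 50 µM or 100 µM. Cells trypsinized, stained with Trypan blue and counted. Cell death expressed as percentage, relative to vehicle. Mean ± SEM of three independent experiments, paired comparison to DMSO control.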

The test system of experiment [2] is MDA-MB-231. As to the kind of experiment: Induction of cell death in serum starved human MDA-MB-231 cells at 50 uM after 16 hrs by trypan blue dye exclusion assay. Format: functional. In outline:
as §1

In experiment [3] the test system is MDA-MB-231. Briefly: Induction of apoptosis in serum starved human MDA-MB-231 cells assessed as caspase-3 activation at 100 uM after 16 hrs by Western blotting method. It counts as functional, cell-based. In outline: (§2)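 MDA-MB-231 cells serum-starved 6 h, then exposed to DMSO vehicle, etoposide, AVPI-NH₂ or analogs at one final concentration (50 or 100 µM, per line), harvested; caspase-3 and caspase-9 activation assessed by Western blotting. Quantification as mean ± SEM of three independent experiments.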

Experiment [4] concerns MDA-MB-231. As to the kind of experiment: Induction of apoptosis in serum starved human MDA-MB-231 cells assessed as caspase-3 activation at 50 uM after 16 hrs by Western blotting method. It counts as functional, cell-based. In outline:
as §2
(A western blot detects proteins with antibodies after separation by electrophoresis.)

In experiment [5] the test system is MDA-MB-231. Briefly: Induction of apoptosis in serum starved human MDA-MB-231 cells assessed as caspase-9 activation at 100 uM after 16 hrs by Western blotting method. It counts as functional, cell-based. In outline:
as §2

Experiment [6] has as its system MDA-MB-231. As to the kind of experiment: Induction of apoptosis in serum starved human MDA-MB-231 cells assessed as caspase-9 activation at 50 uM after 16 hrs by Western blotting method. Format: functional, cell-based. In outline:
as §2

Experiment [7] deals with MDA-MB-231. Briefly: Induction of apoptosis in serum starved human MDA-MB-231 cells assessed as caspase-9 activation after 16 hrs by Western blotting method. Format: functional, cell-based. Particulars: MDA-MB-231, 16 h. In outline:
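MDA-MB-231 cells serum-starved 6 h, treated 16 h across a concentration series (about 12.5–125 µM), harvested; total and cleaved caspase-9 immunoblotted and quantified. Mean ± SEM of two independent experiments; significance versus paired DMSO condition.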

One may read the pEC50 as −log10 of the EC50, conventionally taken in molar units.

pEC50: −log10 of the molar value. Activity calls are given as the source filed them. No cut-off for these calls is given here.

Molecule `C[C@H](N)C(=O)NN(Cc1ccccc1)C(=O)N1CCC[C@H]1C(=O)NC(c1ccccc1)c1ccccc1` returned an Activity in experiment [1] of 50%. The result in experiment [2], in experiment [3], in experiment [4], in experiment [5] and in experiment [6] was Active. Moreover, the pEC50 in experiment [7] is 4.30.

Molecule `C[C@H](N)C(=O)NNC(=O)N1CCC[C@H]1C(=O)NC(c1ccccc1)c1ccccc1` returned an Activity in experiment [1] of 50%. Also, the outcome in experiment [2], in experiment [3] and in experiment [5] was Active. The pEC50 in experiment [7] was 4.13.

In experiment [1], `C#CCN(NC(=O)[C@H](C)N)C(=O)N1CCC[C@H]1C(=O)NC(c1ccccc1)c1ccccc1` registered an Activity of 50%. Moreover, the outcome in experiment [2] was inactive. Also, the outcome in experiment [3] and in experiment [5] was Active.

For `C[C@H](N)C(=O)NN(C)C(=O)N1CCC[C@H]1C(=O)NC(c1ccccc1)c1ccccc1`, the Activity in experiment [1] was determined as 50%. Also, the outcome in experiment [2], in experiment [3] and in experiment [5] was Active.

For `COc1cc([C@@H]2c3cc4c(cc3[C@@H](O[C@@H]3O[C@@H]5CO[C@@H](C)O[C@H]5[C@H](O)[C@H]3O)[C@H]3COC(=O)[C@H]23)OCO4)cc(OC)c1O` [ETOPOSIDE], the Activity in experiment [2] is 50%. Besides, in experiment [4], the outcome was Active. Also, the result in experiment [6] was inactive.

In experiment [1], `C=CCN(NC(=O)[C@H](C)N)C(=O)N1CCC[C@H]1C(=O)NC(c1ccccc1)c1ccccc1` returned an Activity of 50%. Also, in experiment [2], the outcome was inactive. Moreover, the result in experiment [3] and in experiment [5] was Active.
